PMC3791136 (Journal of the American Chemical Society, 2013)

System: A2780 cells
Experiment: Cytotoxicity with ER stress inhibitor salubrinal
Format: cell-based
Settings: salubrinal 10 μM
Method in brief: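 A2780 cells given the test compound alone or co-administered with salubrinal (10 μM, an ER stress inhibitor). IC50 values were compared with and without inhibitor, with cisplatin run alongside.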

## N.N.[Cl][Pt][Cl] [cisplatin]
  effect of salubrinal on toxicity: limited effect
